Laboratory results from ChEMBL document CHEMBL3297654, “Synthesis, antimicrobial and cytotoxic activities, and structure-activity relationships of gypsogenin derivatives against human cancer cells” (Eur J Med Chem, 2014).
The source made the active and inactive calls. No cut-off for these calls is given here.

Columns and labels:
[1] = Antiproliferative activity against human Saos2 cells after 24 and 72 hrs by MTT assay; assay type: functional, cell-based; conditions: SAOS-2
Procedure, shortened: (§1)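 ATCC human cell lines are kept in RPMI, DMEM or McCoy's 5A with 10–15% heat-inactivated FCS at 37 °C and 5% CO2. They are seeded at 1×10^4–1×10^5 cells/mL in 48-well plates and exposed to 0.5, 10, 20 or 40 µM. Viability is read by MTT (590 nm) at 24 and 72 h. Growth is expressed relative to untreated cells and IC50 is fitted, in triplicate.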

MCF7 [2] = assay: Induction of apoptosis in human MCF7 cells at 0.5 uM after 48 hrs by Hoechst 33258/propidium iodide staining based phase contrast microscopic analysis; assay type: functional
Procedure, shortened: (§2)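 Cells in 48-well plates treated with 0.5, 10, 20 or 40 µM for 24 and 48 h. Values are read at 48 h, 20 µM for test agents and 0.5 µM for controls. Staining is Hoechst 33258/propidium iodide double staining with fluorescence microscopy. Blue nuclei are viable or early-to-mid apoptotic, and pink nuclei are late apoptotic or necrotic. Apoptosis and necrosis are scored from chromatin condensation as % of cells. Cells are grown at 37 °C in 5% CO2 in RPMI, DMEM or McCoy's 5A with 10–15% heat-inactivated FCS.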

Caco-2 [3] = assay: Induction of apoptosis in human Caco2 cells at 0.5 uM after 48 hrs by Hoechst 33258/propidium iodide staining based phase contrast microscopic analysis; assay type: functional; procedure, shortened: as §2
HL-60 [4] = assay: Induction of necrosis in human HL60 cells at 0.5 uM after 48 hrs by Hoechst 33258/propidium iodide staining based phase contrast microscopic analysis; assay type: functional; procedure, shortened: as §2
HeLa [5] = assay: Antiproliferative activity against human HeLa cells after 24 and 72 hrs by MTT assay; assay type: functional, cell-based; procedure, shortened: as §1
SAOS-2 [6] = assay: Induction of apoptosis in human Saos2 cells at 0.5 uM after 48 hrs by Hoechst 33258/propidium iodide staining based phase contrast microscopic analysis; assay type: functional; procedure, shortened: as §2
HL-60 [7] = assay: Induction of apoptosis in human HL60 cells at 0.5 uM after 48 hrs by Hoechst 33258/propidium iodide staining based phase contrast microscopic analysis; assay type: functional; procedure, shortened: as §2
HL-60 [8] = assay: Antiproliferative activity against human HL60 cells after 24 and 72 hrs by MTT assay; assay type: functional, cell-based; procedure, shortened: as §1
HT-29 [9] = assay: Induction of necrosis in human HT-29 cells at 0.5 uM after 48 hrs by Hoechst 33258/propidium iodide staining based phase contrast microscopic analysis; assay type: functional; procedure, shortened: as §2
SAOS-2 [10] = assay: Induction of necrosis in human Saos2 cells at 0.5 uM after 48 hrs by Hoechst 33258/propidium iodide staining based phase contrast microscopic analysis; assay type: functional; procedure, shortened: as §2
MCF7 [11] = assay: Induction of necrosis in human MCF7 cells at 0.5 uM after 48 hrs by Hoechst 33258/propidium iodide staining based phase contrast microscopic analysis; assay type: functional; procedure, shortened: as §2
Caco-2 [12] = assay: Antiproliferative activity against human Caco2 cells after 24 and 72 hrs by MTT assay; assay type: functional, cell-based; procedure, shortened: as §1
HT-29 [13] = assay: Antiproliferative activity against human HT-29 cells after 24 and 72 hrs by MTT assay; assay type: functional, cell-based; procedure, shortened: as §1
HeLa [14] = assay: Induction of apoptosis in human HeLa cells at 0.5 uM after 48 hrs by Hoechst 33258/propidium iodide staining based phase contrast microscopic analysis; assay type: functional; procedure, shortened: as §2
Caco-2 [15] = assay: Induction of necrosis in human Caco2 cells at 0.5 uM after 48 hrs by Hoechst 33258/propidium iodide staining based phase contrast microscopic analysis; assay type: functional; procedure, shortened: as §2
HT-29 [16] = assay: Induction of apoptosis in human HT-29 cells at 0.5 uM after 48 hrs by Hoechst 33258/propidium iodide staining based phase contrast microscopic analysis; assay type: functional; procedure, shortened: as §2
HeLa [17] = assay: Induction of necrosis in human HeLa cells at 0.5 uM after 48 hrs by Hoechst 33258/propidium iodide staining based phase contrast microscopic analysis; assay type: functional; procedure, shortened: as §2
Proteus vulgaris = assay: Antimicrobial activity against Proteus vulgaris ATCC 33420 assessed as zone of inhibition at 10 mg by disk diffusion test; assay type: functional, organism-based
Escherichia coli = assay: Antimicrobial activity against Escherichia coli ATCC 25922 assessed as zone of inhibition at 10 mg for 24 hrs at 37 degC by disk diffusion test; assay type: functional, organism-based
Pseudomonas aeruginosa = assay: Antimicrobial activity against Pseudomonas aeruginosa ATCC 35032 assessed as zone of inhibition at 10 mg for 24 hrs at 37 degC by disk diffusion test; assay type: functional, organism-based
Procedure, shortened: (§3)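 Agar well diffusion following NCCLS disc susceptibility guidance. Compounds were held as 1000 µg/mL stocks in DMSO. Broth cultures (18–24 h) were adjusted to 0.5 McFarland (1×10^8 cells/mL) and spread on Mueller Hinton agar. A 6 mm well was cut and filled with 30 µL compound. Plates were incubated 24 h at 37 °C, and the inhibition zone diameter was measured in mm.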

Bacillus thuringiensis = assay: Antimicrobial activity against Bacillus thuringiensis assessed as zone of inhibition at 10 mg for 24 hrs at 30 degC by disk diffusion test; assay type: functional, organism-based
Procedure, shortened: (§4)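 Well diffusion on Mueller Hinton agar per NCCLS disc susceptibility tests. DMSO stocks were 1000 µg/mL. Bacterial broth cultures (18–24 h) were adjusted to 0.5 McFarland, about 1×10^8 cells/mL. A 6 mm well received 30 µL compound. Incubation was 24 h at 30 °C, and zone diameters were read in mm. B. thuringiensis was a fecal clinical isolate grown in nutrient broth.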

Klebsiella pneumoniae = assay: Antimicrobial activity against Klebsiella pneumoniae ATCC 13882 assessed as zone of inhibition at 10 mg for 24 hrs at 37 degC by disk diffusion test; assay type: functional, organism-based; procedure, shortened: as §3
Bacillus cereus = assay: Antimicrobial activity against Bacillus cereus ATCC 11778 assessed as zone of inhibition at 10 mg for 24 hrs at 30 degC by disk diffusion test; assay type: functional, organism-based; procedure, shortened: as §4
Enterococcus faecalis = assay: Antimicrobial activity against Enterococcus faecalis ATCC 29212 assessed as zone of inhibition at 10 mg for 24 hrs at 37 degC by disk diffusion test; assay type: functional; conditions: ATCC 29212, 24 h, read-out: DIZ; procedure, shortened: as §3
Bacillus subtilis = assay: Antimicrobial activity against Bacillus subtilis ATCC 6633 assessed as zone of inhibition at 10 mg by disk diffusion test; assay type: functional, organism-based

Structure (SMILES): COc1cccc2c1C(=O)c1c(O)c3c(c(O)c1C2=O)C[C@@](O)(C(=O)CO)C[C@@H]3O[C@H]1C[C@H](N)[C@H](O)[C@H](C)O1 [DOXORUBICIN]
- IC50 [1]: 0.33 µM
- Activity (MCF7 [2]): 1%
- Activity (Caco-2 [3]): 4%
- Activity (HL-60 [4]): 45%
- IC50 (HeLa [5]): 0.34 µM
- Activity (SAOS-2 [6]): 2%
- Activity (HL-60 [7]): 2%
- IC50 (HL-60 [8]): 0.33 µM
- Activity (HT-29 [9]): 49%
- Activity (SAOS-2 [10]): 34%
- Activity (MCF7 [11]): 44%
- IC50 (Caco-2 [12]): 0.35 µM
- IC50 (HT-29 [13]): 0.31 µM
- Activity (HeLa [14]): 2%
- Activity (Caco-2 [15]): 47%
- Activity (HT-29 [16]): 5%
- Activity (HeLa [17]): 28%

Structure (SMILES): CC1(C)S[C@@H]2[C@H](NC(=O)[C@H](N)c3ccccc3)C(=O)N2[C@H]1C(=O)O [AMPICILLIN]
- diameter of the inhibition zone (DIZ) (Proteus vulgaris): inactive
- diameter of the inhibition zone (DIZ) (Escherichia coli): inactive
- diameter of the inhibition zone (DIZ) (Pseudomonas aeruginosa): inactive
- diameter of the inhibition zone (DIZ) (Bacillus thuringiensis): inactive
- diameter of the inhibition zone (DIZ) (Klebsiella pneumoniae): inactive
- diameter of the inhibition zone (DIZ) (Bacillus cereus): inactive
- zone of inhibition at 10000 µg/disc (Enterococcus faecalis): 14 mm
- diameter of the inhibition zone (DIZ) (Bacillus subtilis): inactive
